{"source": "paper PMC11605132", "about": "(eClinicalMedicine, 2024)", "key": {"patients with AIS [1]": {"test_system": "patients with AIS", "test": "NIHSS score, primary efficacy endpoint, AMFIS trial", "format": "in vivo, human", "procedure,_shortened": "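Trained stroke neurologists scored NIHSS at baseline, 8, 24 and 72 h after infusion start, and on Day 7, keeping the same examiner per patient where possible. Least square means with 95% CI came from generalized estimating equations. Fixed effects were treatment, time point and treatment×time, with baseline NIHSS as covariate. The same model compared the pulsed and continuous-pulsed groups.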"}, "[2]": {"format": "in vivo", "details": "human, plasma, 9 ng/kg/min, mean ± SD"}, "patients with AIS [3]": {"test_system": "patients with AIS", "test": "Intracerebral hemorrhage on CT and MRI, AMFIS trial", "format": "in vivo, human", "details": "Day 1 to Day 90", "procedure,_shortened": "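Patients (20–90 years, new DWI lesion, treated within 24 h of onset) were randomized 2:1 to adrenomedullin or a D-mannitol placebo under double-blind conditions. Non-contrast CT was performed at 24 h and on Day 7, and MRI on Day 90.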"}, "healthy volunteers": {"test_system": "healthy volunteers", "details": "cited from earlier work"}, "patients with AIS [4]": {"test_system": "patients with AIS", "test": "All adverse events, AMFIS phase II trial", "format": "in vivo, human", "procedure,_shortened": "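Double-blind, 2:1 stratified block randomization by age (<75, 75–90 years) against a placebo vial of 50 mg D-mannitol. Patients were aged 20–90 with new DWI lesions and treated within 24 h of onset. AEs were monitored from infusion start to 3 days after the intervention ended, with close blood-pressure watch. Severity was graded on five levels (mild to death), and an independent committee judged causality.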"}, "[5]": {"details": "patients receiving adrenomedullin, n=40"}}, "note": "“Also recorded” adds a separate entry of the source. Read-outs that look alike come from different tables or passages of the source."}
{"smiles": "CC[C@H](C)[C@H](NC(=O)[C@H](CCC(N)=O)NC(=O)[C@H](Cc1c[nH]cn1)NC(=O)[C@H](C)NC(=O)[C@H](CC(C)C)NC(=O)[C@H](CCCCN)NC(=O)[C@H](CCC(N)=O)NC(=O)[C@@H](NC(=O)[C@@H](NC(=O)[C@@H]1CSSC[C@H](NC(=O)CNC(=O)[C@H](Cc2ccccc2)NC(=O)[C@H](CO)NC(=O)[C@H](CCCNC(=N)N)NC(=O)[C@H](CC(C)C)NC(=O)CNC(=O)[C@H](CCC(N)=O)NC(=O)[C@H](Cc2ccccc2)NC(=O)[C@H](CC(N)=O)NC(=O)[C@H](CC(N)=O)NC(=O)[C@H](CCSC)NC(=O)[C@H](CO)NC(=O)[C@H](CCC(N)=O)NC(=O)[C@H](CCCNC(=N)N)NC(=O)[C@@H](N)Cc2ccc(O)cc2)C(=O)N[C@@H](CCCNC(=N)N)C(=O)N[C@@H](Cc2ccccc2)C(=O)NCC(=O)N[C@@H]([C@@H](C)O)C(=O)N1)[C@@H](C)O)C(C)C)C(=O)N[C@@H](Cc1ccc(O)cc1)C(=O)N[C@@H](CCC(N)=O)C(=O)N[C@@H](Cc1ccccc1)C(=O)N[C@H](C(=O)N[C@@H](CC(=O)O)C(=O)N[C@@H](CCCCN)C(=O)N[C@@H](CC(=O)O)C(=O)N[C@@H](CCCCN)C(=O)N[C@@H](CC(=O)O)C(=O)N[C@@H](CC(N)=O)C(=O)N[C@H](C(=O)N[C@@H](C)C(=O)N1CCC[C@H]1C(=O)N[C@@H](CCCNC(=N)N)C(=O)N[C@@H](CO)C(=O)N[C@@H](CCCCN)C(=O)N[C@H](C(=O)N[C@@H](CO)C(=O)N1CCC[C@H]1C(=O)N[C@@H](CCC(N)=O)C(=O)NCC(=O)N[C@@H](Cc1ccc(O)cc1)C(N)=O)[C@@H](C)CC)C(C)C)[C@@H](C)O", "note": "[adrenomedullin]", "values": [{"measurement": "Intergroup difference in NIHSS changes, LSM (95% CI)", "setting": "patients with AIS [1]; 7-day, AM minus placebo, GEE model", "result": "0.32 (−0.91–1.56)"}, {"measurement": "NIHSS changes from pre-treatment, LSM (SE; 95% CI in text)", "setting": "patients with AIS [1]; 7-day, AM n=40, GEE model", "result": "−0.76"}, {"measurement": "Intergroup difference in NIHSS changes, LSM (95% CI)", "setting": "patients with AIS [1]; 7-day, C/P-AM minus P-AM, GEE", "result": "0.67 (−0.64–1.98)"}, {"measurement": "NIHSS changes from pre-treatment, LSM (SE; 95% CI in text)", "setting": "patients with AIS [1]; 7-day, C/P-AM, GEE, dose-finding analysis", "result": "−0.42"}, {"measurement": "NIHSS changes from pre-treatment, LSM (SE; 95% CI in text)", "setting": "patients with AIS [1]; 7-day, P-AM, GEE, dose-finding analysis", "result": "−1.08"}, {"measurement": "Intergroup difference in NIHSS changes, LSM (95% CI)", "setting": "patients with AIS [1]; 8-h, AM minus placebo, GEE model", "result": "0.25 (−0.24–0.74)"}, {"measurement": "Intergroup difference in NIHSS changes, LSM (95% CI)", "setting": "patients with AIS [1]; 8-h, C/P-AM minus P-AM, GEE", "result": "0.52 (−0.12–1.16)"}, {"measurement": "Intergroup difference in NIHSS changes, LSM (95% CI)", "setting": "patients with AIS [1]; 24-h, AM minus placebo, GEE model", "result": "0.15 (−0.46–0.75)"}, {"measurement": "Intergroup difference in NIHSS changes, LSM (95% CI)", "setting": "patients with AIS [1]; 24-h, C/P-AM minus P-AM, GEE", "result": "0.62 (−0.29–1.53)"}, {"measurement": "Intergroup difference in NIHSS changes, LSM (95% CI)", "setting": "patients with AIS [1]; 72-h, AM minus placebo, GEE model", "result": "0.35 (−0.93–1.63)"}, {"measurement": "Intergroup difference in NIHSS changes, LSM (95% CI)", "setting": "patients with AIS [1]; 72-h, C/P-AM minus P-AM, GEE", "result": "0.32 (−1.09–1.72)"}, {"measurement": "mean change in the NIHSS score from pre-treatment to Day 7", "setting": "patients with AIS [1]; C/P-AM", "result": "−0.45"}, {"measurement": "median change in the NIHSS score from pre-treatment to Day 7", "setting": "patients with AIS [1]; C/P-AM", "result": "−0.5"}, {"measurement": "mean change in the NIHSS score from pre-treatment to Day 7", "setting": "patients with AIS [1]; P-AM", "result": "−1.05"}, {"measurement": "median change in the NIHSS score from pre-treatment to Day 7", "setting": "patients with AIS [1]; P-AM", "result": "−1"}, {"measurement": "efficacy on NIHSS scores", "setting": "patients with AIS [1]; in vivo", "result": "not demonstrated"}, {"measurement": "mean change in the NIHSS score from pre-treatment to Day 7", "setting": "patients with AIS [1]; [5]", "result": "−0.75"}, {"measurement": "median change in the NIHSS score from pre-treatment to Day 7", "setting": "patients with AIS [1]; [5]", "result": "−1.00"}, {"measurement": "Cmax", "setting": "[2]; C/P-AM", "result": 0.061, "unit": "ng/mL"}, {"measurement": "Cmax", "setting": "[2]; P-AM", "result": 0.0442, "unit": "ng/mL"}, {"measurement": "intracerebral hemorrhage on CT and MRI", "setting": "patients with AIS [3]", "result": "no intracerebral hemorrhage was observed"}, {"measurement": "half-life", "setting": "healthy volunteers", "result": "< 1", "unit": "h"}, {"measurement": "blood levels of adrenomedullin", "setting": "healthy volunteers; dose of 9 ng/kg/min", "result": "0.01 to 0.02", "unit": "ng/mL"}, {"measurement": "severe adverse events", "setting": "healthy volunteers; healthy volunteers", "result": "no severe adverse events"}, {"measurement": "patients with AEs, n (%, 95% CI)", "setting": "patients with AIS [4]; C/P-AM", "result": 14}, {"measurement": "patients with AEs, n (%, 95% CI)", "setting": "patients with AIS [4]; P-AM", "result": 11}, {"measurement": "cases of drop in blood pressure", "setting": "patients with AIS [4]; adrenomedullin group, n=40", "result": 10.0, "unit": "%"}, {"measurement": "cases of low blood pressure", "setting": "patients with AIS [4]; adrenomedullin group, n=40", "result": 2.5, "unit": "%"}, {"measurement": "life-threatening AEs or death", "setting": "patients with AIS [4]; first-half and second-half cohorts", "result": "No life-threatening AEs or death were reported"}, {"measurement": "Laboratory tests", "setting": "patients with AIS [4]; in vivo", "result": "no clinically significant changes"}, {"measurement": "tolerability", "setting": "patients with AIS [4]; non-severe, non-embolic AIS", "result": "well tolerated"}, {"measurement": "SAEs related to the intervention", "setting": "patients with AIS [4]; [5]", "result": "Neither intervention-related serious adverse events nor severe adverse events were observed; also recorded: no “SAEs related to the intervention” were reported; also recorded: No SAEs were observed"}, {"measurement": "Severe AEs (grade 3)", "setting": "patients with AIS [4]; [5]", "result": "observed only in the placebo group"}]}
